According to PMC6873108 (Journal of Medicinal Chemistry, 2019):
“Also recorded” adds a separate entry of the source.

What was measured:
P. aeruginosa PA14 = settings: vs DMSO control; cited from earlier work
LecBPA14 [1] = target: T1, LecBPA14 (Pseudomonas aeruginosa, UniProt A0A0H2ZE85); settings: read-out: LecBPA14 IC50; previously published; cited from earlier work
T1 sequence (A0A0H2ZE85 2-115): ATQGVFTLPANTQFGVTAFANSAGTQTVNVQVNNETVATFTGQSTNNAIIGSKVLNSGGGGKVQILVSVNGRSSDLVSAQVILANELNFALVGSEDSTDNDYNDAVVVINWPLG

[2] = mice; as reported; cited from earlier work
[3] = cited from earlier work
Plasma stability assay = format: in vitro ADME, mouse; settings: 25 μM, 37 °C, period of 120 min
Procedure, shortened: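 Test compound (DMSO stock) spiked into mouse plasma (pH 7.4) at final 25 μM and incubated at 37 °C. Samples taken at 0, 15, 30, 60, 90 and 120 min, extracted with methanol containing internal standard (5 min shaking), centrifuged, and supernatants analyzed by reversed-phase C18 HPLC (water/acetonitrile + 0.1% formic acid gradient). Controls were procaine, propoxycaine and procainamide at 250 μM.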

LecBPA14 [4] = target: T1, LecBPA14; settings: ITC, 25 °C, mean
LecBPAO1 = LecBPAO1 (Pseudomonas aeruginosa, UniProt Q9HYN5); assay: Isothermal titration calorimetry; format: binding; settings: ITC, 25 °C, mean
Sequence of LecBPAO1 (Q9HYN5 2-115 limits assumed): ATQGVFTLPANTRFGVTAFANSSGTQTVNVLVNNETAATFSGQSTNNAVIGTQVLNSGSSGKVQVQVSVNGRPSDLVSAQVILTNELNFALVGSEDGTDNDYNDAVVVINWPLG

[5] = system: mCherry-expressing P. aeruginosa; assay: Bacterial growth by total fluorescence intensity; format: cell-based, Pseudomonas aeruginosa; settings: 100 μM, 23 h, vs DMSO control
Hep G2 cells = assay: MTT assay; format: cell-based, human; settings: up to 100 μM, 24 h
Procedure, shortened: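 Hep G2 cells grown in DMEM + 10% heat-inactivated FCS (37 °C, 5% CO2) to 75% confluency, then exposed 24 h to compound (0.01–100 μM; DMSO stock diluted in PBS, final 0.1% DMSO). Controls: vehicle, medium, and cells lysed with 0.5% Triton X-100. After two washes, MTT (final 1 mg/mL) for 3 h, then 0.04 M HCl/2-propanol for 15 min at room temperature. A560 read against 670 nm reference; normalized as (A–B)/(C–B) to Triton and vehicle controls.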

Plasma protein binding = format: in vitro ADME, mouse; settings: murine plasma, 100 μM, 37 °C, 2 h

Which “effect on biofilm formation” value (P. aeruginosa PA14) does the source give for `CO[C@H]1O[C@H](CO)[C@@H](O)[C@H](O)[C@@H]1O` [Compound 1, methyl α-D-mannoside] here?
The value was “nonsignificant effect”.

Which IC50 (LecBPA14 [1]) does the source give for `COc1ccc(/C=C/C(=O)NC[C@H]2O[C@@H](C)[C@@H](O)[C@@H](O)[C@@H]2O)cc1OC` [Compound 5] here?
The IC50 was 2800 nM.

What does the source list for `Cc1cc(C)c(S(=O)(=O)NC[C@H]2O[C@@H](C)[C@@H](O)[C@@H](O)[C@@H]2O)c(C)c1` [Compound 6]?
toxicity in a murine pharmacokinetics model [2]: nontoxic; metabolic stability against liver microsomes and murine plasma [3]: good metabolic stability

With `C[C@@H]1O[C@H](CNS(=O)(=O)c2cccs2)[C@@H](O)[C@H](O)[C@@H]1O` [Compound 7] as the compound, how does the “toxicity in a murine pharmacokinetics model” value [2] read?
The value was “nontoxic”.

And the “metabolic stability against liver microsomes and murine plasma” value [3]?
Its value is “good metabolic stability”.

For `Cc1oncc1S(=O)(=O)NC[C@H]1O[C@@H](C)[C@@H](O)[C@@H](O)[C@@H]1O` [Compound 17, N-β-L-Fucopyranosylmethyl 5-Methyl-4-isoxazolesulfonamide], which “stability in murine plasma” value (Plasma stability assay) is on record?
Its value is “fully stable”.

Which results are given for `Cc1cc(S(=O)(=O)NC[C@H]2O[C@@H](C)[C@@H](O)[C@@H](O)[C@@H]2O)c(C)s1` [Compound 22, N-β-L-Fucopyranosylmethyl 2,5-Dimethyl-3-thiophenesulfonamide]?
-TΔS LecBPA14 (LecBPA14 [4]): 0.789 kcal/mol; ΔH LecBPA14 (LecBPA14 [4]): -9.66 kcal/mol; -TΔS LecBPAO1 (LecBPAO1): 3.23 kcal/mol; ΔH LecBPAO1 (LecBPAO1): -11.3 kcal/mol; bacterial growth (total fluorescence intensity) [5]: comparable densities; stability in murine plasma (Plasma stability assay): fully stable

With `Cc1ccc(S(=O)(=O)NC[C@H]2O[C@@H](C)[C@@H](O)[C@@H](O)[C@@H]2O)s1` [Compound 23, N-β-L-Fucopyranosylmethyl 5-Methyl-2-thiophenesulfonamide] as the compound, how does the “stability in murine plasma” value (Plasma stability assay) read?
The value was “fully stable”.

With `C[C@@H]1O[C@H](CNS(=O)(=O)c2cc(Cl)c(Cl)s2)[C@@H](O)[C@H](O)[C@@H]1O` [Compound 27, N-β-L-Fucopyranosylmethyl 4,5-Dichloro-2-thiophenesulfonamide] as the compound, how does the “stability in murine plasma” value (Plasma stability assay) read?
The value was “fully stable”.

Which “toxicity to Hep G2 cells (in words)” value (Hep G2 cells) does the source give for `C[C@@H]1O[C@H](CNS(=O)(=O)c2ccc(C#Cc3ccccc3)s2)[C@@H](O)[C@H](O)[C@@H]1O` [Compound 29, N-β-L-Fucopyranosylmethyl 5-Phenylethynyl-2-thiophenesulfonamide] here?
Its value is “weak toxicity; also recorded: moderate mammalian cytotoxicity”.

And the “plasma protein binding (in words)” value (Plasma protein binding)?
The value was “highly bound; also recorded: very high plasma protein binding”.

And the “bacterial growth (total fluorescence intensity)” value [5]?
The value was “comparable densities”.

What about the “stability in murine plasma” value (Plasma stability assay) of the same compound?
Its value is “fully stable”.

For `CO[C@@H]1O[C@@H](C)[C@@H](O)[C@@H](O)[C@@H]1O` [Compound 42, methyl α-L-fucoside], which “effect on biofilm formation” value (P. aeruginosa PA14) is on record?
The value was “nonsignificant effect”.
